Source: ChEMBL document CHEMBL5303300, “EUbOPEN Chemogenomics Library - Multiplex” (2023)
“And” between values parts separate entries of the source, which are not always exact repeats. Equal entries are not always repeated.

Experiments:
U2OS = assay: Multiplex assay against U2OS; format: toxicity, cell-based; conditions: human, number of replicates 2
Summary of the method: (§1)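 Four dyes were applied at seeding to live cells: Hoechst33342, BioTracker Green Microtubule Cytoskeleton Dye, MitoTracker Red and Annexin V Alexa Fluor 680. Imaging after compound addition used a CQ1 microscope at 37°C and 5% CO2. CellPathfinder machine-learning gating then sorted cells into Hoechst high-intensity objects or normal cells, normal cells into healthy, pyknosed or fragmented nuclei, and pyknosed cells into mitotic or apoptotic, with tubulin, mitochondrial-mass and membrane-permeability phenotypes given as per cents of healthy-nucleus cells.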

Fibroblast = assay: Multiplex assay against human fibroblast; format: toxicity, cell-based; conditions: number of replicates 2; summary of the method: as §1
[1] = 12 h, 1 µM, compound concentration 1 uM
[2] = 12 h, 10 µM, compound concentration 10 uM
[3] = 24 h, 1 µM, compound concentration 1 uM
[4] = 24 h, 10 µM, compound concentration 10 uM
[5] = 48 h, 1 µM, compound concentration 1 uM
[6] = 48 h, 10 µM, compound concentration 10 uM

Question: How did the “Population Apoptotic (%)” value (U2OS; [1]) turn out when `CN1CCCN(C(=O)c2cccc(-c3ccc(/C=C4/C(=O)Nc5ccc(Cl)cc54)o3)c2)CC1` was run?
Answer: 64% and 66%

Question: And the “Population Fragmented Nuclei (%)” value (U2OS; [1])?
Answer: 9% and 10%

Question: And the “Population Healthy Nuclei (%)” value (U2OS; [1])?
Answer: 77% and 81%

Question: And the “Population Hoechst High Intensity Objects (%)” value (U2OS; [1])?
Answer: 0%

Question: And the “Population Membrane Permeable-Phenotype (%)” value (U2OS; [1])?
Answer: 0%

Question: What about the “Population Mitochondria Different-Phenotype (%)” value (U2OS; [1]) of the same compound?
Answer: 6% and 0%

Question: What about the “Population Mitotic Cells (%)” value (U2OS; [1]) of the same compound?
Answer: 35% and 33%

Question: And the “Population Normal (%)” value (U2OS; [1])?
Answer: 100%

Question: What about the “Population Pyknosed Nuclei (%)” value (U2OS; [1]) of the same compound?
Answer: 13% and 8%

Question: What about the “Population Tubulin-Different-Phenotype (%)” value (U2OS; [1]) of the same compound?
Answer: 70% and 43%

Question: What about the “Population Apoptotic (%)” value (U2OS; [2]) of the same compound?
Answer: 91% and 64%

Question: What about the “Population Healthy Nuclei (%)” value (U2OS; [2]) of the same compound?
Answer: 18% and 30%

Question: What about the “Population Hoechst High Intensity Objects (%)” value (U2OS; [2]) of the same compound?
Answer: 0% and 10%

Question: What about the “Population Normal (%)” value (U2OS; [2]) of the same compound?
Answer: 99% and 89%

Question: What about the “Population Pyknosed Nuclei (%)” value (U2OS; [2]) of the same compound?
Answer: 68% and 26%

Question: And the “Population Tubulin-Different-Phenotype (%)” value (U2OS; [2])?
Answer: 100% and 56%

Question: And the “Total Cell Count” value (U2OS; [2])?
Answer: 142 and 58

Question: What about the “Population Apoptotic (%)” value (U2OS; [3]) of the same compound?
Answer: 62% and 87%

Question: And the “Population Fragmented Nuclei (%)” value (U2OS; [3])?
Answer: 7% and 8%

Question: What about the “Population Healthy Nuclei (%)” value (U2OS; [3]) of the same compound?
Answer: 73%

Question: What about the “Population Hoechst High Intensity Objects (%)” value (U2OS; [3]) of the same compound?
Answer: 0%

Question: And the “Population Membrane Permeable-Phenotype (%)” value (U2OS; [3])?
Answer: 6% and 2%

Question: And the “Population Mitochondria Different-Phenotype (%)” value (U2OS; [3])?
Answer: 3% and 5%

Question: What about the “Population Normal (%)” value (U2OS; [3]) of the same compound?
Answer: 100%

Question: And the “Population Pyknosed Nuclei (%)” value (U2OS; [3])?
Answer: 19% and 18%

Question: What about the “Population Tubulin-Different-Phenotype (%)” value (U2OS; [3]) of the same compound?
Answer: 53% and 72%

Question: What about the “Population Apoptotic (%)” value (U2OS; [4]) of the same compound?
Answer: 95% and 57%

Question: What about the “Population Hoechst High Intensity Objects (%)” value (U2OS; [4]) of the same compound?
Answer: 0% and 15%

Question: And the “Population Normal (%)” value (U2OS; [4])?
Answer: 99% and 85%

Question: And the “Population Pyknosed Nuclei (%)” value (U2OS; [4])?
Answer: 89% and 41%

Question: What about the “Population Tubulin-Different-Phenotype (%)” value (U2OS; [4]) of the same compound?
Answer: 100% and 72%

Question: What about the “Total Cell Count” value (U2OS; [4]) of the same compound?
Answer: 136 and 60

Question: What about the “Population Apoptotic (%)” value (U2OS; [5]) of the same compound?
Answer: 77% and 90%

Question: What about the “Population Fragmented Nuclei (%)” value (U2OS; [5]) of the same compound?
Answer: 10%

Question: What about the “Population Healthy Nuclei (%)” value (U2OS; [5]) of the same compound?
Answer: 65% and 61%

Question: What about the “Population Hoechst High Intensity Objects (%)” value (U2OS; [5]) of the same compound?
Answer: 0%

Question: And the “Population Membrane Permeable-Phenotype (%)” value (U2OS; [5])?
Answer: 8% and 4%

Question: What about the “Population Mitochondria Different-Phenotype (%)” value (U2OS; [5]) of the same compound?
Answer: 0% and 1%

Question: What about the “Population Mitotic Cells (%)” value (U2OS; [5]) of the same compound?
Answer: 22% and 10%

Question: And the “Population Normal (%)” value (U2OS; [5])?
Answer: 100%

Question: What about the “Population Pyknosed Nuclei (%)” value (U2OS; [5]) of the same compound?
Answer: 23% and 28%

Question: And the “Population Tubulin-Different-Phenotype (%)” value (U2OS; [5])?
Answer: 52% and 80%

Question: What about the “Total Cell Count” value (U2OS; [5]) of the same compound?
Answer: 38 and 106

Question: What about the “Population Apoptotic (%)” value (U2OS; [6]) of the same compound?
Answer: 96% and 62%

Question: What about the “Population Healthy Nuclei (%)” value (U2OS; [6]) of the same compound?
Answer: 22% and 27%

Question: What about the “Population Hoechst High Intensity Objects (%)” value (U2OS; [6]) of the same compound?
Answer: 0% and 14%

Question: What about the “Population Normal (%)” value (U2OS; [6]) of the same compound?
Answer: 100% and 85%

Question: What about the “Population Pyknosed Nuclei (%)” value (U2OS; [6]) of the same compound?
Answer: 73% and 29%

Question: What about the “Population Tubulin-Different-Phenotype (%)” value (U2OS; [6]) of the same compound?
Answer: 92% and 86%

Question: And the “Total Cell Count” value (U2OS; [6])?
Answer: 127 and 64

Question: What about the “Population Apoptotic (%)” value (Fibroblast; [1]) of the same compound?
Answer: 43% and 41%

Question: And the “Population Fragmented Nuclei (%)” value (Fibroblast; [1])?
Answer: 4% and 3%

Question: What about the “Population Healthy Nuclei (%)” value (Fibroblast; [1]) of the same compound?
Answer: 79% and 72%

Question: What about the “Population Hoechst High Intensity Objects (%)” value (Fibroblast; [1]) of the same compound?
Answer: 0%

Question: What about the “Population Membrane Permeable-Phenotype (%)” value (Fibroblast; [1]) of the same compound?
Answer: 4% and 1%

Question: And the “Population Mitochondria Different-Phenotype (%)” value (Fibroblast; [1])?
Answer: 2%

Question: What about the “Population Mitotic Cells (%)” value (Fibroblast; [1]) of the same compound?
Answer: 56% and 58%

Question: And the “Population Normal (%)” value (Fibroblast; [1])?
Answer: 100%

Question: And the “Population Pyknosed Nuclei (%)” value (Fibroblast; [1])?
Answer: 16% and 24%

Question: What about the “Population Tubulin-Different-Phenotype (%)” value (Fibroblast; [1]) of the same compound?
Answer: 20%

Question: What about the “Total Cell Count” value (Fibroblast; [1]) of the same compound?
Answer: 283 and 162

Question: What about the “Population Apoptotic (%)” value (Fibroblast; [2]) of the same compound?
Answer: 39% and 56%

Question: And the “Population Fragmented Nuclei (%)” value (Fibroblast; [2])?
Answer: 3% and 1%

Question: And the “Population Healthy Nuclei (%)” value (Fibroblast; [2])?
Answer: 8% and 3%

Question: What about the “Population Hoechst High Intensity Objects (%)” value (Fibroblast; [2]) of the same compound?
Answer: 0%

Question: What about the “Population Mitochondria Different-Phenotype (%)” value (Fibroblast; [2]) of the same compound?
Answer: 7% and 0%

Question: What about the “Population Mitotic Cells (%)” value (Fibroblast; [2]) of the same compound?
Answer: 60% and 44%

Question: What about the “Population Normal (%)” value (Fibroblast; [2]) of the same compound?
Answer: 99% and 100%

Question: What about the “Population Pyknosed Nuclei (%)” value (Fibroblast; [2]) of the same compound?
Answer: 88% and 95%

Question: What about the “Population Tubulin-Different-Phenotype (%)” value (Fibroblast; [2]) of the same compound?
Answer: 61% and 100%

Question: What about the “Total Cell Count” value (Fibroblast; [2]) of the same compound?
Answer: 156 and 131

Question: What about the “Population Apoptotic (%)” value (Fibroblast; [3]) of the same compound?
Answer: 48% and 54%

Question: And the “Population Fragmented Nuclei (%)” value (Fibroblast; [3])?
Answer: 4%

Question: And the “Population Healthy Nuclei (%)” value (Fibroblast; [3])?
Answer: 83% and 75%

Question: What about the “Population Hoechst High Intensity Objects (%)” value (Fibroblast; [3]) of the same compound?
Answer: 0%

Question: What about the “Population Membrane Permeable-Phenotype (%)” value (Fibroblast; [3]) of the same compound?
Answer: 5% and 3%

Question: What about the “Population Mitochondria Different-Phenotype (%)” value (Fibroblast; [3]) of the same compound?
Answer: 3% and 8%

Question: And the “Population Mitotic Cells (%)” value (Fibroblast; [3])?
Answer: 51% and 45%

Question: What about the “Population Normal (%)” value (Fibroblast; [3]) of the same compound?
Answer: 100%

Question: And the “Population Pyknosed Nuclei (%)” value (Fibroblast; [3])?
Answer: 12% and 20%

Question: What about the “Population Tubulin-Different-Phenotype (%)” value (Fibroblast; [3]) of the same compound?
Answer: 25%

Question: What about the “Total Cell Count” value (Fibroblast; [3]) of the same compound?
Answer: 271 and 164

Question: What about the “Population Apoptotic (%)” value (Fibroblast; [4]) of the same compound?
Answer: 75% and 57%

Question: What about the “Population Fragmented Nuclei (%)” value (Fibroblast; [4]) of the same compound?
Answer: 4% and 7%

Question: What about the “Population Healthy Nuclei (%)” value (Fibroblast; [4]) of the same compound?
Answer: 17% and 13%

Question: And the “Population Hoechst High Intensity Objects (%)” value (Fibroblast; [4])?
Answer: 0%

Question: What about the “Population Membrane Permeable-Phenotype (%)” value (Fibroblast; [4]) of the same compound?
Answer: 65% and 52%

Question: And the “Population Mitochondria Different-Phenotype (%)” value (Fibroblast; [4])?
Answer: 4% and 0%

Question: What about the “Population Mitotic Cells (%)” value (Fibroblast; [4]) of the same compound?
Answer: 24% and 42%

Question: And the “Population Normal (%)” value (Fibroblast; [4])?
Answer: 100%
